# Test results published in ChEMBL document CHEMBL1125144, “5-[(Aminoalkyl)amino]imidazo[4,5,1-de]acridin-6-ones as a novel class of antineoplastic agents. Synthesis and biological activity” (J Med Chem, 1990).
# Where “and” joins values, the source holds several entries; their conditions need not be identical. Equal entries are not always repeated.
# Legend:
# P388 [1] = assay: In vivo antitumor activity was determined against P 388 leukemia cells implanted (ip) in BDF1 mice at a dose of 150 mg/kg; type: functional, Mus musculus
# How it was run: (§1)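 Groups of eight BDF1 mice received 10⁶ P388 cells ip on day 0. Control groups of 18 mice received saline. Read-out is T/C (%). T/C ≤85% is scored toxic and ≥125% significant activity. Some doses were repeated in an independent multidose assay.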
# HeLa = assay: In vitro cytotoxic activity against HeLaS3 cells in tissue culture was determined; type: functional, cell-based; settings: Homo sapiens
# How it was run: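 HeLa S3 cells grown in tissue culture. Read-out is the concentration giving 50% inhibition. Significant cytotoxicity is defined as 50% inhibition at <1 µg/mL. Values are the mean of three independent experiments.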
# P388 [2] = assay: In vivo antitumor activity was determined against P 388 leukemia cells implanted (ip) in BDF1 mice at a dose of 175 mg/kg; type: functional, Mus musculus; how it was run: as §1
# P388 [3] = assay: In vivo antitumor activity was determined against P 388 leukemia cells implanted (ip) in BDF1 mice at a dose of 30 mg/kg; type: functional, Mus musculus; how it was run: as §1
# P388 [4] = assay: In vivo antitumor activity was determined against P 388 leukemia cells implanted (ip) in BDF1 mice at a dose of 100 mg/kg; type: functional, Mus musculus; how it was run: as §1
# P388 [5] = assay: In vivo antitumor activity was determined against P 388 leukemia cells implanted (ip) in BDF1 mice at a dose of 25 mg/kg; type: functional, Mus musculus; how it was run: as §1
# P388 [6] = assay: In vivo antitumor activity was determined against P 388 leukemia cells implanted (ip) in BDF1 mice at a dose of 60 mg/kg; type: functional, Mus musculus; how it was run: as §1
# P388 [7] = assay: In vivo antitumor activity was determined against P 388 leukemia cells implanted (ip) in BDF1 mice at a dose of 75 mg/kg; type: functional, Mus musculus; how it was run: as §1
# P388 [8] = assay: In vivo antitumor activity was determined against P 388 leukemia cells implanted (ip) in BDF1 mice at a dose of 50 mg/kg; type: functional, Mus musculus; how it was run: as §1
# P388 [9] = assay: In vivo antitumor activity was determined against P 388 leukemia cells implanted (ip) in BDF1 mice at a dose of 90 mg/kg; type: functional, Mus musculus; how it was run: as §1
# P388 [10] = assay: In vivo antitumor activity was determined against P 388 leukemia cells implanted (ip) in BDF1 mice a dose of 75 mg/kg; type: functional, Mus musculus; how it was run: as §1
# P388 [11] = assay: In vivo antitumor activity was determined against P 388 leukemia cells implanted (ip) in BDF1 mice at a dose of 75; type: functional, Mus musculus; how it was run: as §1
Structure (SMILES),IC50 (HeLa),also measured
Cc1nc2ccc(NCCCN(C)C)c3c(=O)c4ccccc4n1c23.Cl.Cl,0.11 µg/mL,T/C (P388 [1]): 122%
CN(C)CCCCCNc1ccc(N)c2nc3ccccc3c(O)c12.Cl.Cl,1.05 µg/mL,–
CCCc1nc2ccc(NCCN(C)C)c3c(=O)c4ccccc4n1c23.Cl.Cl,0.2 µg/mL,T/C (P388 [2]): 211% and 233%
CN(C)CCCNc1ccc2nc(-c3ccccc3)n3c4ccccc4c(=O)c1c23.Cl.Cl,0.28 µg/mL,T/C (P388 [3]): 110%
CN(C)CCCCCNc1ccc2ncn3c4ccccc4c(=O)c1c23.Cl.Cl,0.5 µg/mL,T/C (P388 [4]): 110%
CN(C)CCCNc1ccc2ncn3c4ccccc4c(=O)c1c23.Cl.Cl,0.15 µg/mL,T/C (P388 [4]; 100 mg/kg): 133% and 120%
CN(C)CCCNc1ccc(N)c2nc3ccccc3c(O)c12.Cl.Cl,0.25 µg/mL,T/C (P388 [5]): <85%
CCc1nc2ccc(NCCN(C)C)c3c(=O)c4ccccc4n1c23.Cl.Cl,0.11 µg/mL,T/C (P388 [4]): 200%
CN(C)CCNc1ccc(N)c2nc3ccccc3c(O)c12.Cl.Cl,2.93 µg/mL,T/C (P388 [4]): <85%
CN(C)CCCCCNc1ccc([N+](=O)[O-])c2nc3ccccc3c(O)c12.Cl,0.13 µg/mL,T/C (P388 [6]): 144%
CCCCCCCCc1nc2ccc(NCCN(C)C)c3c(=O)c4ccccc4n1c23.Cl.Cl,0.2 µg/mL,T/C (P388 [7]): <85%
Cc1nc2ccc(NCCN(C)C)c3c(=O)c4ccccc4n1c23.Cl.Cl,0.05 µg/mL,T/C (P388 [8]; 50 mg/kg): 190% and 230%
CN(C)CCNc1ccc([N+](=O)[O-])c2nc3ccccc3c(O)c12.Cl,0.15 µg/mL,T/C (P388 [5]; 25 mg/kg): 160% and 166%; T/C (P388 [8]): 185%
CCc1nc2ccc(NCCCN(C)C)c3c(=O)c4ccccc4n1c23.Cl.Cl,0.25 µg/mL,T/C (P388 [9]): 130%
CC(=O)Nc1ccc(NCCN(C)C)c2c(O)c3ccccc3nc12.Cl.Cl,> 5 µg/mL,T/C (P388 [10]): 137%
CN(C)CCNc1ccc2ncn3c4ccccc4c(=O)c1c23.Cl.Cl,0.06 µg/mL,T/C (P388 [5]; 25 mg/kg): 180% and 188%
CN(C)CCCNc1ccc([N+](=O)[O-])c2nc3ccccc3c(O)c12.Cl,0.04 µg/mL,T/C (P388 [4]): 189%; T/C (P388 [11]): 190%
CC(C)c1nc2ccc(NCCN(C)C)c3c(=O)c4ccccc4n1c23.Cl.Cl,0.37 µg/mL,T/C (P388 [1]): 166%
CN(C)CCNc1ccc2nc(-c3ccccc3)n3c4ccccc4c(=O)c1c23.Cl.Cl,0.43 µg/mL,T/C (P388 [8]): 150%
CC(=O)Nc1ccc(NCCCN(C)C)c2c(O)c3ccccc3nc12.Cl.Cl,> 5 µg/mL,–
